Compound activity from PubChem BioAssay.
ERAP1 HTS inh: inhibitors of human ERAP1 aminopeptidase; Q9NZ08; recombinant ERAP1, Leu-AMC fluorescence, 60 min; inhibition, % at 10.7 µM; hit rate 0.15% among 340,000; AID 652197;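 active means mean replicate inhibition of at least 30%, or all replicates individually reaching that 30% level; inactive means mean below 30% and not every replicate reaching it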;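 further: 0% = neutral control wells and 100% = L-leucinethiol positive control wells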
Target sequence (Q9NZ08 whole entry, looked up): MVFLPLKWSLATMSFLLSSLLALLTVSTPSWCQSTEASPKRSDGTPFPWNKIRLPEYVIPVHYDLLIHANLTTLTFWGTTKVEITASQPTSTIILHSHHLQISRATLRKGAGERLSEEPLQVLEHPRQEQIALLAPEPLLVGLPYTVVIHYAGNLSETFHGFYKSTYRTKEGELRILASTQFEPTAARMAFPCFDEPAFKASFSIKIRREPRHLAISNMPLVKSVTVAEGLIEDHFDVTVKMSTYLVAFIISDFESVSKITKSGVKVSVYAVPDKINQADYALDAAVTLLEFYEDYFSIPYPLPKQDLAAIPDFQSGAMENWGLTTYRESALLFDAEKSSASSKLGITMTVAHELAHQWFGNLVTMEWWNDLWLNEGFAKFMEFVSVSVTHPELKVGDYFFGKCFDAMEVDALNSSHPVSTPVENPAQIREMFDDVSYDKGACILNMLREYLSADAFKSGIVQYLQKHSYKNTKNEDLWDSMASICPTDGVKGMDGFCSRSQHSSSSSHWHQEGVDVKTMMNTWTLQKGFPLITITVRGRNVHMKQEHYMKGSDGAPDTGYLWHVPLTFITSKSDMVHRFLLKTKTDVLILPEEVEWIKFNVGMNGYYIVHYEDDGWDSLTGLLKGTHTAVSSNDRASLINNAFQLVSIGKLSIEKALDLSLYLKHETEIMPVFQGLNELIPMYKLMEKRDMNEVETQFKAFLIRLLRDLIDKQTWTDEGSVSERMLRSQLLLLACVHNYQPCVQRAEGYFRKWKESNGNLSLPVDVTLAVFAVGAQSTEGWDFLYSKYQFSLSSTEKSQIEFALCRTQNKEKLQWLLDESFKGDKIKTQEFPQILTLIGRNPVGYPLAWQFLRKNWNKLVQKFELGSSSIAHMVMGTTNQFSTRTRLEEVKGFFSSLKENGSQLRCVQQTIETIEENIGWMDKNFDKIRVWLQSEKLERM
F508del corr: correctors of CFTR F508del function in bronchial epithelial cells; CFBE cells, YFP halide quenching; stimulated with forskolin plus potentiator P3; % fluorescence drop versus neutral controls; activity (quench increase), % at 7.58 µM; hit rate 0.36% among 350,000; AID 720511;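 active means mean added fluorescence quench of at least 8% versus neutral control, with both replicates also reaching 8%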;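 further: cells transiently co-express mutant CFTR-F508del with the halide-sensitive YFP; corrector assay measuring rescue of mutant channel to the surface after 24 h compound exposure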
S100A4 MyoIIA: blocks human S100A4 binding to myosin IIA peptide; S100A4/TAMRA-MyoIIA peptide fluorescence polarization; inhibition, % at 10.7 µM; hit rate 0.14% among 360,000; AID 652163;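 active means mean inhibition of at least 70% across replicates, with every replicate also reaching that level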
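Test system – S100A4 monomer (human) · Compound – single-point compound testing · Schedule – 5 min incubation before reading · Probe or stimulus – TAMRA-labelled myosin IIA heavy-chain peptide probe, 5 nM · Benchmarks – neutral control DMSO, positive control TFP · Medium – Calcium-containing HEPES buffer, pH 7.2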
Ecoli rRNA inh: selective bacterial rRNA inhibition in E. coli; hit rate 1.6% among 350,000; AID 720706; GFP signal change (wild-type ribosome), % (test concentration not listed); E. coli WT GFP vs humanized-ribosome RFP mutants, fluorescence, 24 h; hits give low values; DMSO median 0, no signal -100;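 active means significant combined selectivity score with lowered wild-type GFP, culture density cut under 30%, mutant RFP and density less affected; inactive means any of these conditions unmet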
SIRT5 block: sirtuin-5 (human) deacylase inhibition | Purified SirT5, succinyl-peptide AMC, trypsin-coupled fluorescence | hit rate 1.1% among 330,000 | Q9NXA8 | inhibition, % at 15 µM; in the data active means inhibition above about 15%
* marks the source's active call; other numbers are inactive results; nt = not tested or not shown. In the library only some 3.1% were active in any assay of this set; here they are far more common.

SMILES | ERAP1 HTS inh | F508del corr | S100A4 MyoIIA | Ecoli rRNA inh | SIRT5 block
CCNC(=O)Nc1ccc2c(c1)C(=O)N(C)[C@H]1CC[C@H](CC(=O)Nc3ccc(C)cc3)O[C@@H]1CO2 | -3.6 | 2.5 | -3.1 | -2.5 | 1.2
CC(C)NC(=O)Nc1ccc2c(c1)C(=O)N([C@@H](C)CO)C[C@H](C)[C@@H](CN(C)Cc1ccc(C(F)(F)F)cc1)O2 | 0.6 | -3.2 | 2.7 | 0.4 | 1.6
CN1CCN(S(=O)(=O)c2ccc(Cl)c(C(F)(F)F)c2)CC1 | 3.3 | 0.5 | -2.5 | 4.0 | 0.8
O=C(/C=C/c1ccccc1[N+](=O)[O-])OCC(=O)c1ccccc1 | 2.7 | -0.1 | -5.5 | -21.5* | nt
Cc1ccc(CSCC(=O)NCc2ccc3c(c2)OCO3)cc1 | nt | -1.1 | -0.5 | -22.7* | nt
Cc1ccc(S(=O)(=O)N(C)C[C@H]2Oc3c(NC(=O)c4cc(C)nn4C)cccc3C(=O)N([C@H](C)CO)C[C@H]2C)cc1 | -5.1 | -0.8 | -4.8 | 1.3 | 1.0
CCCCCCCCN1N=N[C@H]2[C@H]1[C@@H]1C[C@H]2N(C(=O)OC(C)(C)C)O1 | nt | 0.5 | -3.8 | -31.9* | 0.3
O=C(Nc1ccccc1F)N1C[C@@H]2[C@H](c3ccccc31)[C@H](CO)N2C(=O)c1ccccn1 | 2.1 | 5.0 | -29.1 | -33.8 | 0.6
Cc1ccc(S(=O)(=O)N(C)C[C@H]2Oc3ccc(NC(=O)Nc4ccccc4)cc3C(=O)N([C@H](C)CO)C[C@H]2C)cc1 | -1.4 | 3.7 | 21.7 | 3.7 | 0.3
Cc1ccccc1NC(=O)COc1ccccc1C | 2.8 | 1.3 | 3.0 | -24.1 | 1.9
CC(C)c1ccc(Nc2ccc(C(=O)O)cc2[N+](=O)[O-])cc1 | 1.8 | nt | -2.6 | -4.2 | 30.4*
O=C(c1c[nH]c(C(=O)N2CCN(c3ccccc3F)CC2)c1)c1cccc(Cl)c1Cl | 2.9 | 7.6 | -12.6 | -27.5* | 3.1
C[C@H](CO)N1C[C@H](C)[C@@H](CN(C)Cc2ccc(F)cc2)Oc2cc(C#CC3CC3)ccc2S1(=O)=O | 1.5 | -2.5 | -15.3 | 1.7 | 13.0
COc1cc(NC(=O)C/C(C)=N/NC(=O)C(=O)NCCO)c(OC)cc1Cl | 0.3 | -0.1 | -18.4 | -51.8* | -0.9
CCOC(=O)c1sc2nc(C)nc(NCc3ccc(Cl)cc3)c2c1C | -3.7 | -3.8 | 1.0 | 1.6 | -6.3
O=C(N/N=C/c1ccc(O)cc1O)C(=O)N/N=C/c1ccc(O)cc1O | 4.4 | -1.4 | -1.4 | -23.5* | 4.9
COc1cc2c(cc1OC)C(C)N(C(=O)c1sccc1C)CC2 (stereo unspecified) | -1.2 | 0.0 | 6.7 | -0.9 | 5.0
C=C(C)CNC(=O)CCc1nnc(Cc2cccc(C(F)(F)F)c2)o1 | -1.9 | 4.6 | -2.8 | nt | -3.6
COc1ccc(S(=O)(=O)Nc2ccc3c(c2)C(=O)N([C@H](C)CO)C[C@@H](C)[C@H](CN(C)C(=O)NC2CCCCC2)OCCCC[C@@H](C)O3)cc1 | 1.8 | 0.8 | -31.5 | 2.0 | 4.8
C[C@@H]1CN([C@@H](C)CO)C(=O)c2cc(NS(=O)(=O)c3cccs3)ccc2O[C@H]1CN(C)Cc1ccc(Oc2ccccc2)cc1 | 0.4 | -2.4 | 2.6 | 1.1 | 2.4
O=C(O)c1cccc(-c2ccc(/C=c3/sc4nc5ccccc5n4c3=O)o2)c1 | 8.1 | -0.7 | -8.2 | -1.8 | 29.6*
COC(=O)C[C@@H]1C[C@@H]2c3cc(NC(=O)Nc4ccccc4F)ccc3O[C@@H]2[C@@H](CO)O1 | -2.0 | -0.1 | 4.2 | -2.5 | 3.9
C[C@@H]1CCCCO[C@H](CN(C)C(=O)Nc2ccc(C(F)(F)F)cc2)[C@H](C)CN([C@H](C)CO)C(=O)c2cc(NS(=O)(=O)c3cccs3)ccc2O1 | -2.9 | 0.9 | 2.9 | -1.0 | 1.3
CCCNC(=O)N1CC(=O)N2[C@@H](CO)[C@H](c3ccc(-c4ccc(F)cc4)cc3)[C@@H]2C1 | 0.3 | 3.3 | 0.6 | -4.0 | 1.3
COc1cc(NC(=O)CCCOc2ccc(Cl)cc2Cl)c(C(=O)O)cc1OC | -1.4 | 1.1 | 8.4 | -30.9* | -1.6
SMILES | ERAP1 HTS inh | F508del corr | S100A4 MyoIIA | Ecoli rRNA inh | SIRT5 block
COc1ccc(C(=O)NC2CC3CCCC(C2)N3Cc2ccccc2)c(OC)c1 (stereo unspecified) | 0.9 | nt | 1.5 | 0.6 | 23.7*
O=C1ON=C(c2ccccc2)/C1=C/c1ccco1 | 2.8 | 1.3 | -50.9 | 14.4 | 19.6*
O=C(c1ccccc1)c1ccccc1N1C(=O)C=CC1=O | nt | -8.1 | -0.1 | 0.8 | 0.8
O=C(Nc1cccc(Cl)c1)Nc1cccc(C(=O)O)c1 | nt | 0.7 | -2.5 | -4.9 | 22.9*
C#CCOCCOCCOCCNc1nc(N2CCN(C(=O)CCCCCCCCCCNC(=O)[C@H](CCCCN)n3cc(CCO)nn3)CC2)nc(N2CCN(C(=O)CCCCCCCCCCNC(=O)[C@H](CCCCN)n3cc(CCCC(=O)O)nn3)CC2)n1 | 7.7 | -3.7 | 0.8 | -40.4* | -8.7
C[C@@H]1CN([C@H](C)CO)S(=O)(=O)c2ccc(C3=CCCCC3)cc2O[C@H]1CN(C)S(=O)(=O)c1ccc(F)cc1 | -0.4 | 6.5 | -0.4 | 1.5 | 29.6*
Cc1cc(-c2ccccc2)nc(N/N=C/c2ccc(O)cc2)n1 | 2.5 | 3.5 | -4.4 | -7.0 | 7.3
O=c1cc(O)c(-c2ccc(Cl)c(Cl)c2)c(Cl)[nH]1 | -2.5 | 2.4 | -9.0 | -26.9* | -2.0
CC1=C(C(=O)NC2CCCCC2C)C2(CCC(C)CC2)OC1=O (stereo unspecified) | 6.0 | 9.9* | 1.1 | 5.2 | 1.0
COc1ccc(C)cc1S(=O)(=O)n1ccnc1C | 0.8 | 0.1 | 0.1 | 32.0 | 112.1*
CCOc1ccc(NS(=O)(=O)c2ccc(C(=O)N3CCN(c4ncccn4)CC3)cc2)cc1 | -2.1 | -0.7 | -17.3 | -22.6* | 2.3
CCNC(=O)C[C@@H]1CC[C@@H]2[C@H](COc3ccc(NC(=O)Nc4ccccc4F)cc3C(=O)N2C)O1 | -7.0 | -2.9 | -5.3 | -3.2 | -0.3
C[C@@H]1CN([C@@H](C)CO)C(=O)c2cc(NC(=O)Cc3cn(C)c4ccccc34)ccc2O[C@@H]1CN(C)S(=O)(=O)c1cn(C)cn1 | 2.3 | 3.1 | 7.4 | 4.7 | -3.4
C[C@@H]1CN([C@H](C)CO)C(=O)Cc2cc(NC(=O)CCN3CCOCC3)ccc2O[C@@H]1CN(C)S(=O)(=O)c1cccs1 | -2.1 | -1.0 | -1.7 | 2.2 | -1.4
COc1cccc(S(=O)(=O)N(C)C[C@@H]2Oc3ncccc3C(=O)N([C@H](C)CO)C[C@@H]2C)c1 | 46.3* | -0.5 | 10.1 | 10.0 | -0.5
CCCC(=O)Nc1sc(Cc2ccccc2)c(C)c1C(N)=O | 1.1 | -0.8 | -1.6 | -23.6* | -2.0
CC(=O)OC1CCC2(C)C(=CCC3C2CCC2(C)C3CC3ON=C(C)C32)C1 (stereo unspecified) | 0.6 | 10.8* | 6.9 | -0.2 | nt
CCc1ccc(/C=C2/SC(=S)N(CCC(=O)NCCCN3CCOCC3)C2=O)cc1 | 0.4 | -7.6 | -8.0 | -1.7 | -3.2
Nc1ccc2c3c(cccc13)C(=O)N(c1ccccc1)C2=O | -5.3 | 32.8* | 13.9 | 70.7 | 1.6
Clc1ccc(SCc2cc(N3CCOCC3)nc(-c3ccccn3)n2)cc1 | -2.9 | 8.1* | 3.5 | -59.9 | nt
C[C@H]1CN([C@@H](C)CO)C(=O)c2cc(NS(C)(=O)=O)ccc2O[C@@H]1CN(C)Cc1ccccc1 | -0.7 | -1.1 | 12.7 | 2.3 | -4.2
COc1cccc(NC(=O)N(C)C[C@@H]2Oc3cc(-c4ccccc4F)ccc3S(=O)(=O)N([C@H](C)CO)C[C@@H]2C)c1 | 4.0 | -1.7 | -6.0 | -4.7 | 17.0*
